The subject of assay [1] is K562. Kind of assay: Cell cycle arrest in human K562 cells assessed as accumulation at S phase at 50 uM after 24 hrs by flow cytometry. The assay is classed as functional. The method, boiled down: (§1)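 K-562 cells (RPMI 1640, 10% fetal calf serum, 37 °C, 5% CO2) were exposed for 24 h, then fixed in ice-cold 70% ethanol for 30 min. They were treated with RNase A (1 mg/ml, 37 °C, 30 min) and stained with propidium iodide and Triton X-100 solution for 30 min in the dark. DNA content was read on 10,000 events by flow cytometry, and the sub-G1 region was gated as apoptotic.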

The subject of assay [2] is K562. Kind of assay: Cell cycle arrest in human K562 cells assessed as accumulation at S phase at 10 uM after 24 hrs by flow cytometry. It is filed as functional. An outline of the steps:
as §1
For orientation: In flow cytometry, cells or beads pass a laser one at a time.

For a further assay, the system named is HCC 2998. Put plainly: Growth inhibition of human HCC2998 cells. It is filed as functional. An outline of the steps:
(§2)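 Tested in the NCI in vitro antitumor screening protocol on human tumor lines. The value is the concentration giving 50% reduction in cell growth.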

In assay [3] the test system is K562. Kind of assay: Cell cycle arrest in human K562 cells assessed as accumulation at G1 phase at 50 uM after 24 hrs by flow cytometry. It is filed as functional. The method, boiled down:
as §1

Assay [4] deals with K562. Put plainly: Growth inhibition of human K562 cells. It is filed as functional. The method, boiled down:
as §2

Assay [5] deals with K562. Put plainly: Induction of apoptosis in human K562 cells assessed as cytochrome-C release after 24 hrs by Western blot. It is filed as functional, cell-based. An outline of the steps:
(§3)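 Cells were dosed at several concentrations for 24 h and lysed in Tris-HCl pH 7.5 NP-40 buffer with phosphatase inhibitors. Equal protein was run on SDS-PAGE and transferred to PVDF. Membranes were blocked with 5% nonfat milk in TBST for 1 h, then immunoblotted.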
In general terms: Immunoblotting shows a protein as a band on a membrane.

Assay [6] relates to K562. Kind of assay: Cell cycle arrest in human K562 cells assessed as accumulation at G2/M phase at 50 uM after 24 hrs by flow cytometry. It is filed as functional. An outline of the steps: as §1
In assay [7] the test system is K562. Kind of assay: Cell cycle arrest in human K562 cells assessed as apoptotic cells at 50 uM after 24 hrs by flow cytometry. The assay is classed as functional. The method, boiled down: as §1
In assay [8] the test system is K562. Kind of assay: Induction of apoptosis in human K562 cells assessed as PARP cleavage after 24 hrs by Western blot. The assay is classed as functional, cell-based. The method, boiled down: as §3
For a further assay, the system named is M14. Put plainly: Growth inhibition of human M14 cells. It is filed as functional. The method, boiled down:
as §2

The subject of assay [9] is K562. Kind of assay: Induction of apoptosis in human K562 cells assessed as downregulation of XIAP protein level after 24 hrs by Western blot. It is filed as functional, cell-based. The method, boiled down: as §3
Assay [10] deals with K562. Put plainly: Induction of apoptosis in human K562 cells assessed as down-regulation of Bcl2 protein level after 24 hrs by Western blot. It is filed as functional, cell-based. The method, boiled down: as §3
The test system of the next assay is HeLa. Kind of assay: Induction of microtubule depolymerization in human HeLa cells at 50 uM after 2 hrs by immunocytochemistry. It is filed as functional, cell-based. The method, boiled down:
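HeLa cells were grown 24 h on coverslips, then treated at 37 °C. They were fixed in 4% paraformaldehyde for 5 min and permeabilized with 0.5% Triton X-100. After blocking with 5% goat serum/1% BSA, cells were stained with anti-ninein and anti-tubulin (45 min, 37 °C), then Alexa-conjugated secondaries and DAPI. Imaging was by confocal microscopy with a 100x objective.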

The test system of assay [11] is K562. Put plainly: Cell cycle arrest in human K562 cells assessed as accumulation at G0/G1 phase at 10 uM after 24 hrs by flow cytometry. It is filed as functional. The method, boiled down:
as §1

The subject of assay [12] is K562. Kind of assay: Cell cycle arrest in human K562 cells assessed as accumulation at G2/M phase at 10 uM after 24 hrs by flow cytometry. The assay is classed as functional. An outline of the steps: as §1
For another assay, the system named is OVCAR-3. Put plainly: Growth inhibition of human OVCAR-3 cells. It is filed as functional. An outline of the steps: as §2
Another assay deals with MDA-MB-231. Kind of assay: Growth inhibition of human MDA-MB-231 cells. The assay is classed as functional. The method, boiled down:
as §2

A further assay deals with HCT-15. Put plainly: Growth inhibition of human HCT15 cells. It is filed as functional. The method, boiled down: as §2
Assay [13] deals with K562. Kind of assay: Cell cycle arrest in human K562 cells assessed as accumulation at G0/G1 phase at 50 uM after 24 hrs by flow cytometry. It is filed as functional. The method, boiled down: as §1
The test system of another assay is ACHN. Kind of assay: Growth inhibition of human ACHN cells. The assay is classed as functional. The method, boiled down: as §2
In the next assay the test system is UACC-62. Kind of assay: Growth inhibition of human UACC62 cells. The assay is classed as functional. An outline of the steps: as §2
A further assay deals with CCRF-CEM. Put plainly: Growth inhibition of human CCRF-CEM cells. It is filed as functional. An outline of the steps: as §2
In assay [14] the test system is K562. Kind of assay: Cell cycle arrest in human K562 cells assessed as accumulation at SubG1 phase at 50 uM after 24 hrs by flow cytometry. It is filed as functional. An outline of the steps:
as §1

In another assay the test system is HOP-62. Put plainly: Growth inhibition of human HOP62 cells. It is filed as functional. An outline of the steps: as §2
Assay [15] concerns K562. Put plainly: Induction of apoptosis in human K562 cells assessed as increase in caspase-9 activity at 25 uM by colorimetric assay. It is filed as functional, cell-based. An outline of the steps:
(§4)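 Treated K-562 cells (1×10^6 cells/ml) were PBS-washed and lysed on ice for 10 min, and the cytosolic supernatant was cleared at 18,000 g. Protein was measured by BCA. Lysate protein was incubated with caspase-specific colorigenic substrate in 2X reaction buffer with 10 mM DTT at 37 °C for 1 h, and absorbance was read at 405 nm.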

The test system of assay [16] is K562. Put plainly: Induction of apoptosis in human K562 cells assessed as upregulation of Bax protein level after 24 hrs by Western blot. The assay is classed as functional, cell-based. An outline of the steps:
as §3

Assay [17] concerns K562. Kind of assay: Induction of apoptosis in human K562 cells assessed as increase in caspase-9 activity at 50 uM by colorimetric assay. It is filed as functional, cell-based. The method, boiled down: as §4
The next assay relates to SNB-75. Kind of assay: Growth inhibition of human SNB75 cells. The assay is classed as functional. The method, boiled down:
as §2

The subject of assay [18] is K562. Put plainly: Cell cycle arrest in human K562 cells assessed as accumulation at SubG1 phase at 10 uM after 24 hrs by flow cytometry. It is filed as functional. The method, boiled down:
as §1

For assay [19], the system named is K562. Put plainly: Induction of apoptosis in human K562 cells assessed as increase in caspase-3 activity by colorimetric assay. The assay is classed as functional, cell-based. An outline of the steps: as §4
For another assay, the system named is DU-145. Kind of assay: Growth inhibition of human DU145 cells. It is filed as functional. An outline of the steps: as §2
In another assay the test system is MDA-MB-435. Kind of assay: Growth inhibition of human MDA-MB-435 cells. The assay is classed as functional. The method, boiled down:
as §2

The structures appear in SMILES notation. Activity calls are given as the source filed them. The rule behind the calls is not given here.

What is called GI50 is the concentration giving 50% growth inhibition. A higher GI50 goes with less potent growth inhibition. `O=C1CCCCN1c1ccccc1C#C/C=C\C#Cc1ccccc1C(F)(F)F`: the Activity in the assay with K562 [1] was 0%; with K562 [2], 12.9%; in the assay with K562 [3] it was 27.7%; with K562 [5] it was “Dose-dependent effect”; with K562 [6] it was 59.7%; in the assay with K562 [7], 51%. In addition, the Activity entry with K562 [9] is “Dose-dependent effect”; in the assay on K562 [10] it was “Dose-dependent effect”; in the assay with K562 [11], 8.9%; in the assay on K562 [12], 78.3%; in the assay on K562 [13] it was 40.3%; in the assay on K562 [14], 31.57%. In addition, the Activity entry in the assay on K562 [16] was “Dose-dependent effect”; in the assay with K562 [18], 23.9%; in the assay on K562 [19] it was “Dose-dependent effect”. For the same molecule, the GI50 is 0.95 µM in the assay with HCC 2998; 8.56 µM with K562 [4]; 0.9 µM with M14; 0.87 µM in the assay with OVCAR-3; 1.16 µM in the assay on MDA-MB-231; 1.53 µM in the assay with HCT-15. Also, the GI50 with ACHN stood at 2.67 µM; in the assay with UACC-62, 1.44 µM; in the assay on CCRF-CEM, 1.56 µM; with HOP-62, 0.89 µM; in the assay with SNB-75, 1.61 µM; with DU-145, 1.68 µM. The molecule further displayed a GI50 in the assay on MDA-MB-435 of 0.6 µM. Moreover, the result in the assay on K562 [8], with HeLa, in the assay with K562 [15] and in the assay with K562 [17] was Active.
`CCC(=O)Nc1ccccc1C#C/C=C\C#Cc1ccccc1SC`: the Activity stood at 12.7% in the assay with K562 [1]; 42.1% in the assay with K562 [2]; 68.5% in the assay on K562 [6]; 22.7% with K562 [11]; 35.2% with K562 [12]; 18.7% with K562 [13]. Further, the Activity with K562 [14] worked out at 16.2%; in the assay with K562 [18], 9.8%. Also, the GI50 is 4.19 µM with HCC 2998; 2.29 µM with K562 [4]; 1.79 µM in the assay on M14; 1.79 µM in the assay on OVCAR-3; 2.17 µM with MDA-MB-231; 3.35 µM with HCT-15. The GI50 with ACHN came out at 4.08 µM; in the assay on UACC-62, 1.69 µM; in the assay with CCRF-CEM, 0.79 µM; in the assay with HOP-62, 2.52 µM; with SNB-75 it was 0.63 µM; in the assay with DU-145, 1.93 µM. Further, the GI50 in the assay with MDA-MB-435 was 0.75 µM.
In the case of `CSc1ccccc1C#C/C=C\C#Cc1ccccc1N1CCCC1=O`, the Activity was found to be 22.9% in the assay on K562 [1]; 0% in the assay on K562 [2]; 69.4% in the assay on K562 [6]; 49.3% in the assay with K562 [11]; 51.7% in the assay on K562 [12]; 7.7% in the assay on K562 [13]. Moreover, the Activity came to 17.79% in the assay with K562 [14] and 15.39% in the assay on K562 [18]. Also, the GI50 with HCC 2998 came out at 1.32 µM; in the assay on K562 [4] it was 0.44 µM; in the assay with M14 it was 3 µM; in the assay with OVCAR-3 it was 1.03 µM; with MDA-MB-231, 1.19 µM; in the assay with HCT-15 it was 1.53 µM. Further, the concentration for 50% growth inhibition (GI50) in the assay with ACHN is 10.5 µM; in the assay with UACC-62, 1.44 µM; in the assay with CCRF-CEM, 0.21 µM; in the assay with HOP-62, 5.02 µM; in the assay on SNB-75 it was 2.34 µM; with DU-145, 10.1 µM. This molecule also yielded a GI50 in the assay with MDA-MB-435 of 0.9 µM.
For `Nc1ccccc1C#C/C=C\C#Cc1ccccc1C(F)(F)F`, the Activity is 19.3% with K562 [1]; 6.7% with K562 [3]; 73.9% with K562 [6]; 19.4% in the assay with K562 [7]; “Dose-dependent effect” in the assay with K562 [19]. Besides, the result in the assay with HeLa, in the assay on K562 [15] and with K562 [17] was Active.
Regarding `CCC(=O)Nc1ccccc1C#C/C=C\C#Cc1ccccc1C(F)(F)F`, the Activity in the assay on K562 [1] worked out at 16.1%; in the assay with K562 [2], 51.9%; in the assay with K562 [6] it was 82.7%; in the assay with K562 [11], 14.6%; with K562 [12] it was 33.5%; in the assay on K562 [13], 1.2%. Besides, the values for the Activity in the assay on K562 [14] and in the assay on K562 [18] were 26.11% and 15.3%, respectively. Moreover, the GI50 is 5.08 µM in the assay with HCC 2998; 6.36 µM in the assay with K562 [4]; 12 µM with M14; 8.87 µM in the assay on OVCAR-3; 7.92 µM in the assay with MDA-MB-231; 4.27 µM in the assay on HCT-15. Besides, the GI50 in the assay with ACHN worked out at 30.1 µM; in the assay with UACC-62, 4.04 µM; in the assay with CCRF-CEM, 2.75 µM; in the assay on HOP-62, 10 µM; in the assay on SNB-75 it was 4.76 µM; in the assay with DU-145, 40.5 µM. For the same molecule, halving of growth in the assay with MDA-MB-435 (GI50) required 1.92 µM.

The values above are taken from ChEMBL document CHEMBL1152657, “1-(2-((Z)-6-(2-(Trifluoromethyl)phenyl)hexa-3-en-1,5-diynyl)phenyl)piperidin-2-one as a new potent apoptosis agent” (2009).
